Assay outcomes (PubChem BioAssay)
Hits are enriched below; roughly 1.7% of the tested compounds scored in any of these assays.
PABP FP inh = PABP-poly(A) binding inhibition; PABP-poly(A) RNA binding, fluorescence polarization; inhibition, % at 35 µM; 290,000 tested, 1% active; AID 2014;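 note: calls also rest on retests at 20 µM and on dose response follow-up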
MLLE-PAM2 inh = blocks PAM2 peptide binding to the PABP1 MLLE domain; GST-MLLE / FITC-PAM2 fluorescence polarization; inhibition, % at 20 µM; 360,000 tested, 0.36% active; in the data active = inhibition above about 35%, passing the limit was not always enough;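 note: plate controls were DMSO wells with GST-MLLE for no effect and wells lacking GST-MLLE protein for full effect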
SKN-1 block = inhibitors of C. elegans SKN-1. inhibition, % at 21.8 µM. C. elegans VP596 Pgst-4::GFP/RFP ratio, acrylamide-induced, 24 h. AID 624304. 360,000 tested, 0.49% active;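 active = interference check ratio from 0.5 to 1.5 plus GFP to RFP signal ratio inhibition reaching or exceeding a fixed threshold, cut at about 30% in these data, passing the limit was not always enough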
MT1-MMP act inh = inhibitors of human MT1-MMP activation | P50281 | HT1080 RFP-PRO-GFP cells, GFP/RFP ratio fluorescence, overnight; percent of plate control window, DMSO zero | GFP/RFP ratio change, % at 20 µM | 360,000 tested, 0.061% active;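 active = GFP/RFP ratio change of at least 30% with cell ATP level not reduced by more than half and red fluorescence within 50% of control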
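Assay system: HT1080 cells carrying an RFP-PRO-GFP reporter | Dosing: Single dose of 20 µM compound, 1% DMSO final | Incubation: Cells overnight before dosing, compound overnight, 37 °C, 5% CO2 | Evaluation: GFP/RFP fluorescence ratio | Control set: DMSO and RFP-L50D-GFP cell wells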
eIF4H inh = inhibitors of RNA binding by human eIF4H. Q15056. eIF4H fluorescence polarization binding assay. inhibition, % at 35 µM. 290,000 tested, 0.94% active. AID 2012;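 note: calls also rest on retests at 20 µM and on dose response follow-up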
The depositor's hits bear a star; ? = inconclusive; / = no result shown; + = active, no number. Unless noted, the rule behind the calls is not given here.

SMILES	PABP FP inh	MLLE-PAM2 inh	SKN-1 block	MT1-MMP act inh	eIF4H inh
Cc1cc(C)c2cc(C#N)c(N3CCCC3)nc2c1	10.9	-7.9	48.2*	-2.6	7.7
N#Cc1c(N)oc(-c2ccc3c(c2)OCO3)c1-c1ccc2c(c1)OCO2	9.8	-22.2	43.0*	-13.6	-4.7
COc1cccc(CSc2nc(N)cc(N)n2)c1	6.5	-2.2	14.4	1.7	-5.9
CC(NC(=S)NC1CCC(C(C)(C)C)CC1)c1ccccc1 (stereo not given)	-1.0	-62.1	-9.4	-4.8	-6.2
CC(=O)Nc1ccc(S(=O)(=O)NCc2ccc3c(c2)cc(C)n3C)cc1	60.0*	50.3	50.2*	47.0	55.0*
Cn1cnnc1SCC(=O)Nc1sc2c(c1C(N)=O)CCC2	50.0*	2.7	-3.0	-21.1	76.1*
CC1CCC(NC(=O)CN2C(=O)NC3(CCCCC3C)C2=O)CC1 (stereo not given)	/	-3.9	1.5	-4.5	/
C/C(=N\NC(=S)NCCc1ccccc1)c1ccc(O)cc1O	-2.5	40.1*	-3.0	-3.4	1.0
N#Cc1c(N)n(-c2ccc(C(=O)O)cc2)c2nc3ccccc3nc12	37.0	-42.8	1.4	-11.0	79.5*
CC1(C)CC2(C)OC(=N)C1(C#N)C2(C#N)C#N (stereo not given)	2.5	20.2	12.2	-1.2	-3.3
CN(Cc1ccccc1)S(=O)(=O)c1ccc(Cl)c(C(=O)OCC(=O)NC2CCS(=O)(=O)C2)c1 (stereo not given)	/	2.5	0.8	-3.2	/
COc1ccc(NC(=O)C2CCCN(C(=O)c3ccc(Cl)cc3)C2)cc1S(=O)(=O)N(C)C (stereo not given)	/	1.9	-15.6	5.2	/
CCc1ccccc1NCC(=O)Nc1ccccc1C(=O)OC	119.0	1.8	9.0	-0.9	+
COC1=C/C(=C/c2c(O)c(C#N)c3ccccn23)C=CC1=O	38.9*	-33.3	-10.2	-18.7	67.9
CC(C)CNC(=O)[C@@H]1CSC2c3ccccc3C(=O)N21 (stereo not given in full)	-1.4	27.2	7.2	1.5	0.2
CCCS(=O)(=O)c1nc(S(=O)(=O)c2ccc(C)cc2)c(NCCCN2CCCC2=O)s1	12.5	8.2	4.8	-1.6	-11.5
CCc1nc2ccc(C(=O)NCc3cccs3)cn2c1N(CCC(C)C)CCN(C)C	/	35.4	17.9	-11.6	/
O=C(c1ccc2c(c1)OCO2)C1CCCN(C(=O)NCc2ccccc2)C1 (stereo not given)	52.8*	-0.6	1.8	0.5	57.6*
c1ccc(OCc2nc3ccccc3s2)cc1	-9.8	-8.4	48.5*	0.2	-10.1
O=C(Nc1nccs1)c1ccc(-c2ccccc2Cl)o1	19.6	17.6	52.7*	5.0	-6.4
C[C@@H]1CN([C@@H](C)CO)C(=O)c2cc(Br)cnc2O[C@H]1CN(C)Cc1cccnc1	/	5.2	0.4	3.5	/
Cn1c(=O)n(C)c2cc([N+](=O)[O-])c(N3CCN(C(=O)c4cccc(F)c4)CC3)cc21	-4.5	22.1	4.9	3.1	6.9
Fc1cccc(Cc2c(-c3ccccc3)nc3c4ccccc4ccn23)c1	/	/	11.8	-1.3	/
CCn1c(NN)nc2sc3c(c2c1=O)CCC3	30.4*	-52.1	3.8	3.0	52.3*
C=C(C)C(=O)Nc1cccc(C2=NOC3(C2)C[C@@H](C(N)=O)N(C(=O)/C=C/C=C/C)C3)c1 (stereo not given in full)	56.1*	-2.2	14.6	2.6	93.0*
SMILES	PABP FP inh	MLLE-PAM2 inh	SKN-1 block	MT1-MMP act inh	eIF4H inh
Cc1onc(-c2ccccc2)c1C(=O)N/N=C/c1ccco1	1.6	-5.9	1.4	0.1	8.1
COC(=O)C1=C(C)N=c2s/c(=C/c3ccoc3)c(=O)n2C1c1ccccc1 (stereo not given)	105.0*	-115.3	6.1	-12.6	83.0*
Cc1ccc(-c2cc(C(=O)N/N=C/c3c[nH]c4ccccc34)n[nH]2)o1	58.9*	-9.3	19.1	-0.4	-10.1
CCC1CCCCN1C(=S)NC(=O)c1cccc([N+](=O)[O-])c1 (stereo not given)	4.3	42.2*	0.7	3.9	-19.0
Cc1nc(S/C(=C\c2ccc(OCc3ccccc3Cl)cc2)C(=O)O)n[nH]1	-1.3	-3.4	29.5	1.3	20.5
CN1C/C(=C\c2ccc(N3CCOCC3)cc2)C(=O)/C(=C/c2ccc(N3CCOCC3)cc2)C1	+	-133.2	30.1	-42.1	77.6*
Cc1ccc(COn2c(-c3ccc(Cl)cc3)nc3ccc([N+](=O)[O-])cc32)cc1	-3.4	24.5	31.5	-3.8	9.1
O=C(NC1CCN(C(=S)Nc2ccc(Cl)cc2)CC1)c1ccco1	0.6	-97.4	47.3*	-0.8	3.9
CCC(C)(C)c1nnc(NC(=O)CCC2CCCCC2)s1	/	-0.9	35.7*	4.0	/
COc1cc(C(C)=O)ccc1OCC(=O)NCc1ccccc1CN1CCCC1	/	7.6	10.2	1.8	/
C=CCOn1c(=O)c(-c2cc3ccccc3o2)[n+]([O-])c2ccccc21	47.4*	1.4	4.8	-5.0	58.1*
O=C(Cc1ccccc1F)c1ccc(O)cc1O	4.2	-6.6	-0.3	0.4	-11.6
CC(C)c1ccc(S(=O)(=O)/N=C2/C=C(Sc3ncn[nH]3)C(=O)c3ccccc32)cc1	4.1	18.9	3.0	-54.4	16.6
O=[S@]1Oc2ccccc2-c2ccccc21	/	7.3	-2.8	2.8	/
Clc1ccccc1-c1ncc(-c2ccccc2)o1	-4.0	0.4	41.8*	0.5	-2.3
Cc1cc(C)nc(SCNC(=O)c2ccccc2)n1	-1.6	43.1*	20.2	5.6	3.3
COc1cc(/C=N/NC(=O)C(=O)NCc2ccco2)ccc1O	13.1	-16.2	10.2	2.7	2.9
Cc1ccc(N(CC(=O)NCc2ccc(F)cc2)S(=O)(=O)c2c(C)n[nH]c2C)cc1	7.3	-0.2	25.5	-2.4	-0.6
CCCc1nc2sc3ccccc3c(=O)c2c(=O)n1Cc1ccc(OC)cc1	10.9	-6.1	23.8	1.3	-1.3
Cc1ccc(Sc2cnc(N)nc2C)cc1	62.1*	2.0	-2.9	-2.6	+
O=[N+]([O-])c1ccc2nc(-c3ccc(Cl)cc3)n(OCc3ccccc3)c2c1	5.2	5.2	40.8*	3.0	-14.5
CC(=O)c1c(N2CCOCC2)nc2ccc(Br)cc2c1-c1ccccc1	-2.1	-5.9	12.9	-0.6	5.2
Oc1ccc(NCc2cccc(OCc3ccccc3)c2)cc1	36.2*	-23.9	26.3	25.0	69.3
CC(O)CNc1cnccn1 (stereo not given)	70.7*	10.3	15.3	-2.2	62.8*
Cn1c(C(=O)N2CCCC(C(=O)c3ccc(C(F)(F)F)cc3)C2)cc(=O)n(C)c1=O (stereo not given)	6.4	0.8	-7.5	7.3	-4.7
CC(=O)NCCN=C(C)c1sc2ccccc2c1O	1.1	35.2*	12.1	3.8	0.4
COC(=O)c1ccc(/C=N/Nc2nc(-c3ccc(Cl)cc3Cl)cs2)cc1	-7.8	/	/	/	2.7
CCC(c1nnnn1CC1CCCO1)N(CCCO)Cc1cc2cccc(C)c2[nH]c1=O (stereo not given)	3.0	25.0	-1.8	2.8	-11.5
CNC(=S)Nc1ccc(-c2nc3ccc(C)cc3s2)cc1	10.2	-23.9	18.3	2.0	2.1
